Ten molecules from ChEMBL document CHEMBL4004800, “Thiol-Based Probe for Electrophilic Natural Products Reveals That Most of the Ammosamides Are Artifacts” (J Nat Prod, 2017) can be followed below.

Usually IC50 stands for the concentration that inhibits the measured activity by half.

The test system of series [1] is HCT-116. The series is described as follows: Cytotoxicity against human HCT116 cells assessed as growth inhibition by MTS assay. The series is classed as functional, cell-based. An outline of the steps: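 HCT-116 colorectal cells, cultured as in earlier work, were tested by colorimetric MTS assay. Compounds were supplied in DMSO from a 10 mg mL⁻¹ stock. IC50 came from a four-parameter sigmoidal fit, and values are averages of three measurements. Controls were DMSO (negative) and etoposide (positive, 4 mg mL⁻¹ stock in DMSO).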
A general note: Tetrazolium dyes change colour on reduction, which living cells bring about.

The subject of series [2] is HCT-116. The series is described as follows: Cytotoxicity against human HCT116 cells assessed as growth inhibition at 78.125 ug/ml by MTS assay relative to control. The series is classed as functional. The note with it: read-out: GI.
For series [3], the system named is Escherichia coli. In words: Antibacterial activity against Escherichia coli MG1655 at 10 ug after 48 hrs by disk diffusion method. The series is classed as functional. The note with it: K-12 substr. MG1655. An outline of the steps:
(§1)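 Kirby–Bauer disk diffusion on LB agar swabbed with inocula from 24 h LB (pH 7.0) precultures grown at rt, 200 rpm. Each 6 mm paper disc carried 10 μg compound, applied as […] in MeOH and dried before placement. Controls were MeOH (10 μL) as negative and ciprofloxacin 5 μg as positive. Plates were incubated 48 h.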

Series [4] concerns HCC44. In words: Cytotoxicity against human HCC44 cells. The series is classed as functional, cell-based.
The subject of series [5] is Bacillus oceanisediminis. In words: Antibacterial activity against Bacillus oceanisediminis CNY-977 at 10 ug after 48 hrs by disk diffusion method. The series is classed as functional. The method in brief: as §1
In general terms: In agar diffusion tests the substance spreads into inoculated agar from a disc or well.

A short description of series [6]: Drug metabolism assessed as half life for ammosamide B formation. Type of series: physicochemical.
The nature of series [7]: Stability of the compound in culture medium.
Series [8] in a line: Drug metabolism assessed as compound formation from ammosamide C. The series is classed as physicochemical. The method in brief:
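Ammosamide C TFA salt kept at rt in seawater-based A1 medium pH 10.0 (1.0 mg/500 μL; pH 6.8 control), PBS pH 10 (2.0 mg/1.0 mL), saturated NaHCO₃ pH 8.1 (2.0 mg/1.0 mL), or PBS pH 10 with 7 equiv L-cysteine. Products followed over days by analytical C18 ELSD-UV/vis-HPLC (1–60% CH₃CN, 0.1% formic acid), plus LC-HRMS for the buffer reactions.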

The mark [9] stands for this setting: Homo sapiens, HCT-116, read-out: IC50.

Activity calls are given as the source filed them. The rule behind the calls is not given here.

`CCCNC1=[N+](C)c2c(N)c(Cl)c(N)c3nc(C(N)=O)cc1c23`: in series [1] (setting [9]), the IC50 amounted to 6.8 µM.

Regarding `CN1C(=S)c2cc(C(N)=O)nc3c(N)c(Cl)c(N)c1c23`, in series [2], the inhibition of growth at 78.125 µg/mL amounted to 19%. Further, the result in series [3] was Active. Also, in series [1] (hct-116), the IC50 result is “Not Active”.

As to `CN1/C(=N/c2ccc(Cl)cc2)c2cc(C(N)=O)nc3c(N)c(Cl)c(N)c1c23`, the IC50 in series [1] (setting [9]) was 39 µM.

With `CC(=O)NCCSC1=[N+](C)c2c(N)c(Cl)c(N)c3nc(C(N)=O)cc1c23`, the inhibition of growth at 78.125 µg/mL in series [2] was found to be 26%. Moreover, the IC50 result in series [1] (hct-116) is listed as “Not Active”.

In the case of `CC(C)/N=C1\c2cc(C(N)=O)nc3c(N)c(Cl)c(N)c(c23)N1C`, the midpoint of inhibition in series [4], the IC50, lay at 1.1 µM.

Regarding `CCCCCC/N=C1\c2cc(C(N)=O)nc3c(N)c(Cl)c(N)c(c23)N1C`, the IC50 in series [4] was found to be 0.5 µM.

Regarding `CNC(=O)c1cc(C(N)=O)nc2c1C(=O)C(=O)C(Cl)=C2N`, the inhibition of growth at 78.125 µg/mL in series [2] stood at 97%. Moreover, the IC50 result in series [1] (hct-116) was “Not Active”.

As for `COc1cc([C@@H]2c3cc4c(cc3[C@@H](O[C@@H]3O[C@@H]5CO[C@@H](C)O[C@H]5[C@H](O)[C@H]3O)[C@H]3COC(=O)[C@H]23)OCO4)cc(OC)c1O` [ETOPOSIDE], the IC50 in series [1] (setting [9]) was 0.49 to 4.9 µM.

Take `C[N+]1=Cc2cc(C(N)=O)nc3c(N)c(Cl)c(N)c1c23`: the result in series [5] and in series [3] was Active. Besides, the t1/2 in series [6] stood at 240 h. Also, the Stability entry in series [7] is recorded as “Stable”. Further, the IC50 in series [1] (setting [9]) was 5.5 µM.

Turning to `CN1C(=O)c2cc(C(N)=O)nc3c(N)c(Cl)c(N)c1c23` [AMMOSAMIDE B], the outcome in series [3] was Active. For the same molecule, the Drug metabolism result in series [8] is “Metabolite_Detected”. In addition, in series [1] (setting [9]), the IC50 turned out to be 29 µM.
